Legend:
[1] = tested on: HT-29; experiment: Cytotoxicity against human HT29 cells assessed as reduction in cell density compound treated for 4 hrs under hypoxic condition measured after 5 days by sulforhodamine B assay; format: functional, cell-based
In short: (§1)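 Log-phase monolayers exposed to drug for 4 h under aerobic (20% O₂) or anoxic (<20 ppm O₂) conditions, then stained with sulforhodamine B 5 days later. IC50 interpolated as the concentration cutting cell density to 50% of same-plate controls; mean of 3–6 experiments.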

[2] = tested on: SiHa; experiment: Ratio IC50 for human SiHa cells under oxic condition to IC50 for human SiHa cells under hypoxic condition; format: functional
In short: (§2)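 Oxic IC50 divided by hypoxic IC50 (4 h exposure at 20% O₂ vs <20 ppm O₂, sulforhodamine B read-out 5 days later), taken as means of intraexperiment ratios over 2–6 experiments.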

[3] = tested on: HT-29; experiment: Cytotoxicity against human HT29 cells assessed as reduction in cell density compound treated for 4 hrs under oxic condition measured after 5 days by sulforhodamine B assay; format: functional, cell-based; in short: as §1
[4] = tested on: SiHa; experiment: Cytotoxicity against human SiHa cells assessed as reduction in cell density compound treated for 4 hrs under hypoxic condition measured after 5 days by sulforhodamine B assay; format: functional, cell-based; in short: as §1
[5] = tested on: HT-29; experiment: Ratio IC50 for human HT29 cells under oxic condition to IC50 for human HT29 cells under hypoxic condition; format: functional; in short: as §2
[6] = tested on: SiHa; experiment: Cytotoxicity against human SiHa cells assessed as reduction in cell density compound treated for 4 hrs under oxic condition measured after 5 days by sulforhodamine B assay; format: functional, cell-based; in short: as §1
[7] = tested on: SiHa; experiment: Antitumor activity against human SiHa cells xenografted in CD1-Foxn1nu/nu nude mouse assessed as log10 clonogens/g tumor at 42 umol/kg, iv administered 5 mins after irradiated with gamma-15 Gy measured after 18 hrs (reference value: 5.34 +/- 0.04 to 5.73 +/- 0.15 no unit); format: functional
[8] = tested on: SiHa; experiment: Antitumor activity against human SiHa cells xenografted in CD1-Foxn1nu/nu nude mouse assessed as log10 clonogens/g tumor at 42 umol/kg, iv measured after 18 hrs (reference value: 7.15 +/- 0.01 to 7.62 +/- 0.2 no unit); format: functional
[9] = tested on: SiHa; experiment: Antitumor activity against human SiHa cells xenografted in CD1-Foxn1nu/nu nude mouse assessed as hypoxic log10 cell kill at 42 umol/kg, iv administered 5 mins after irradiated with gamma-15 Gy measured after 18 hrs; format: functional
In short: (§3)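 Male nude mice bearing subcutaneous SiHa tumours, from 10⁷ cultured cells, randomised at a mean diameter of 8–10 mm. Phosphate given iv in phosphate-buffered saline with 4 equiv sodium bicarbonate, 5 min after whole-body cobalt-60 15 Gy. Tumours excised 18 h later for clonogenic assay (log10 clonogens/g), 5 mice per group. Hypoxic log cell kill = radiation + drug versus radiation alone; ANOVA with Holm-Sidak.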

[10] = tested on: SK-OV-3; experiment: Cytotoxicity against human SKOV3 cells under oxic condition relative to hypoxic condition; format: functional
[11] = tested on: HT-29; experiment: Cytotoxicity against human HT29 cells under oxic condition relative to hypoxic condition; format: functional
In short: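 Log-phase HT29 monolayers exposed to drug for 4 h under aerobic (20% O₂) or anoxic (<20 ppm O₂) conditions, then sulforhodamine B staining 5 days later. IC50 interpolated as the concentration cutting cell density to 50% of same-plate controls. Ratio = IC50(oxic)/IC50(hypoxic), taken as the mean of intraexperiment ratios over 2–6 experiments.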

[12] = tested on: SiHa; experiment: Antitumor activity against human SiHa cells xenografted in CD1-Foxn1nu/nu nude mouse assessed as log10 clonogens/g tumor at 30 umol/kg, iv administered 5 mins after irradiated with gamma-15 Gy measured after 18 hrs (reference value: 5.34 +/- 0.04 to 5.73 +/- 0.15 no unit); format: functional
[13] = tested on: SiHa; experiment: Antitumor activity against human SiHa cells xenografted in CD1-Foxn1nu/nu nude mouse assessed as hypoxic log10 cell kill at 30 umol/kg, iv administered 5 mins after irradiated with gamma-15 Gy measured after 18 hrs; format: functional; in short: as §3
[14] = tested on: SiHa; experiment: Antitumor activity against human SiHa cells xenografted in CD1-Foxn1nu/nu nude mouse assessed as log10 clonogens/g tumor at 30 umol/kg, iv measured after 18 hrs (reference value: 7.15 +/- 0.01 to 7.62 +/- 0.2 no unit); format: functional
[15] = Aqueous solubility of the compound; format: physicochemical

For O=C(/C=C/c1ccc(OCCN2CCOCC2)cc1)N1CC(CBr)c2c1cc([N+](=O)[O-])c1cc(S(=O)(=O)NCCO)ccc21 (configuration not stated), the IC50 [1] was 80 nM, the “Ratio IC50” value [2] was 41 and the IC50 [3] was 11200 nM. For the same compound, the IC50 [4] was 90 nM, the “Ratio IC50” value [5] was 286 and the IC50 [6] was 2720 nM.
With COc1cc2cc(C(=O)N3CC(CCl)c4c3cc([N+](=O)[O-])c3cc(S(=O)(=O)NCCO)ccc43)[nH]c2c(OC)c1OC (configuration not stated) the IC50 [1] was 11000 nM, the “Ratio IC50” value [2] was 16 and the IC50 [3] was 28000 nM. For the same compound, the IC50 [4] was 3500 nM, the “Ratio IC50” value [5] was 2.1 and the IC50 [6] was 13000 nM.
Compound COc1cc2cc(C(=O)N3CC(CCl)c4c3cc([N+](=O)[O-])c3cc(S(=O)(=O)NCCOP(=O)(O)O)ccc43)[nH]c2c(OC)c1OC (configuration not stated) has an Activity [7] of 4.96, an Activity [8] of 7.29 and an LCK [9] of 0.55.
In the case of CN(C)CCOc1ccc2[nH]c(C(=O)N3CC(CCl)c4c3cc([N+](=O)[O-])c3cc(S(=O)(=O)NCCO)ccc43)cc2c1 (configuration not stated), the IC50 [1] is reported as 90 nM, the “Ratio IC50” value [2] is reported as 46 and the IC50 [3] is reported as 9300 nM. For the same compound, the IC50 [4] was 70 nM, the “Ratio IC50” value [5] was 160 and the IC50 [6] was 2000 nM.
For CN(C)CCOc1ccc2[nH]c(C(=O)N3CC(CCl)c4c3cc([N+](=O)[O-])c3cc(S(N)(=O)=O)ccc43)cc2c1 (configuration not stated), the Ratio [10] was 275 and the Ratio [11] was 330.
For COc1ccc(/C=C/C(=O)N2CC(CBr)c3c2cc([N+](=O)[O-])c2cc(S(=O)(=O)NCCO)ccc32)cc1 (configuration not stated), the IC50 [1] was under 100 nM, the “Ratio IC50” value [2] was 17 and the IC50 [3] was 2450 nM. The IC50 [4] was 120 nM, the “Ratio IC50” value [5] was over 25 and the IC50 [6] was 1440 nM.
Work on O=C(c1cc2cc(OCCN3CCOCC3)ccc2[nH]1)N1CC(CBr)c2c1cc([N+](=O)[O-])c1cc(S(=O)(=O)NCCOP(=O)(O)O)ccc21 (configuration not stated) yielded an Activity [7] of 2.6, an Activity [8] of 6.05 and an LCK [9] of 2.8.
Compound COc1ccc(/C=C/C(=O)N2CC(CBr)c3c2cc([N+](=O)[O-])c2cc(S(=O)(=O)NCCOP(=O)(O)O)ccc32)cc1 (configuration not stated) has an Activity [7] of 4.5, an Activity [8] of 7.07 and an LCK [9] of 0.87.
Compound COc1cc2cc(C(=O)N3CC(CBr)c4c3cc([N+](=O)[O-])c3cc(S(=O)(=O)NCCOP(=O)(O)O)ccc43)[nH]c2c(OC)c1OC (configuration not stated) has an Activity [7] of 3.62, an Activity [8] of 6.51 and an LCK [9] of 1.84.
In the case of COc1cc2cc(C(=O)N3CC(CBr)c4c3cc([N+](=O)[O-])c3cc(S(=O)(=O)NCCO)ccc43)[nH]c2c(OC)c1OC (configuration not stated), the IC50 [1] is reported as 1350 nM, the “Ratio IC50” value [2] is reported as 10 and the IC50 [3] is reported as 12300 nM. For the same compound, the IC50 [4] was 270 nM, the “Ratio IC50” value [5] was 10 and the IC50 [6] was 2610 nM.
In the case of O=C(c1cc2cc(OCCN3CCOCC3)ccc2[nH]1)N1CC(CBr)c2c1cc([N+](=O)[O-])c1cc(S(=O)(=O)NCCO)ccc21 (configuration not stated), the IC50 [1] is reported as 440 nM, the “Ratio IC50” value [2] is reported as 43 and the IC50 [3] is reported as 22400 nM. For the same compound, the IC50 [4] was 280 nM, the “Ratio IC50” value [5] was 52 and the IC50 [6] was 11700 nM.
O=C(/C=C/c1ccc(OCCN2CCOCC2)cc1)N1CC(CBr)c2c1cc([N+](=O)[O-])c1cc(S(=O)(=O)NCCOP(=O)(O)O)ccc21 (configuration not stated) showed an Activity [12] of 3.78, an LCK [13] of 1.56 and an Activity [14] of 7.01.
With CN(C)CCOc1ccc2[nH]c(C(=O)N3CC(CCl)c4c3cc([N+](=O)[O-])c3cc(S(=O)(=O)NCCOP(=O)(O)O)ccc43)cc2c1 (configuration not stated) the Activity [7] was 3.9, the solubility [15] was over 2000 µM and the Activity [8] was 6.89. The LCK [9] was 1.83.

From ChEMBL document CHEMBL1833894, “The effect of a bromide leaving group on the properties of nitro analogs of the duocarmycins as hypoxia-activated prodrugs and phosphate pre-prodrugs for antitumor therapy” (Bioorg Med Chem, 2011)
